ChEMBL document CHEMBL4823260, “From High-Throughput Screening to Target Validation: Benzo[d]isothiazoles as Potent and Selective Agonists of Human Transient Receptor Potential Cation Channel Subfamily M Member 5 Possessing In Vivo Gastrointestinal Prokinetic Activity in Rodents” (J Med Chem, 2021)
In brackets after ≈: the same amount, converted by molar mass.

Tests used:
[1] = Solubility of the compound in phospahte-buffered saline buffer at pH 7.4 incubated for 2 hrs by HPLC/UV analysis; type: physicochemical; conditions: phosphate-buffered saline
[2] = Intrinsic clearance in human liver microsomes assessed per mg protein incubated up to 30 mins in presence of NADPH by LC-MS/MS analysis; type: ADME, Microsome
[3] = Intrinsic clearance in mouse liver microsomes assessed per mg protein incubated up to 30 mins in presence of NADPH by LC-MS/MS analysis; type: ADME, Microsome
[4] = biological target: T1, Transient receptor potential cation channel subfamily M member 5 (Mus musculus, UniProt Q9JJH7); assay: Agonist activity at mouse TRPM5 expressed in CHO-K1 cells maintained at 80 mV final holding potential by syncroPatch assay; type: cell-based
T1 sequence (Q9JJH7 whole entry): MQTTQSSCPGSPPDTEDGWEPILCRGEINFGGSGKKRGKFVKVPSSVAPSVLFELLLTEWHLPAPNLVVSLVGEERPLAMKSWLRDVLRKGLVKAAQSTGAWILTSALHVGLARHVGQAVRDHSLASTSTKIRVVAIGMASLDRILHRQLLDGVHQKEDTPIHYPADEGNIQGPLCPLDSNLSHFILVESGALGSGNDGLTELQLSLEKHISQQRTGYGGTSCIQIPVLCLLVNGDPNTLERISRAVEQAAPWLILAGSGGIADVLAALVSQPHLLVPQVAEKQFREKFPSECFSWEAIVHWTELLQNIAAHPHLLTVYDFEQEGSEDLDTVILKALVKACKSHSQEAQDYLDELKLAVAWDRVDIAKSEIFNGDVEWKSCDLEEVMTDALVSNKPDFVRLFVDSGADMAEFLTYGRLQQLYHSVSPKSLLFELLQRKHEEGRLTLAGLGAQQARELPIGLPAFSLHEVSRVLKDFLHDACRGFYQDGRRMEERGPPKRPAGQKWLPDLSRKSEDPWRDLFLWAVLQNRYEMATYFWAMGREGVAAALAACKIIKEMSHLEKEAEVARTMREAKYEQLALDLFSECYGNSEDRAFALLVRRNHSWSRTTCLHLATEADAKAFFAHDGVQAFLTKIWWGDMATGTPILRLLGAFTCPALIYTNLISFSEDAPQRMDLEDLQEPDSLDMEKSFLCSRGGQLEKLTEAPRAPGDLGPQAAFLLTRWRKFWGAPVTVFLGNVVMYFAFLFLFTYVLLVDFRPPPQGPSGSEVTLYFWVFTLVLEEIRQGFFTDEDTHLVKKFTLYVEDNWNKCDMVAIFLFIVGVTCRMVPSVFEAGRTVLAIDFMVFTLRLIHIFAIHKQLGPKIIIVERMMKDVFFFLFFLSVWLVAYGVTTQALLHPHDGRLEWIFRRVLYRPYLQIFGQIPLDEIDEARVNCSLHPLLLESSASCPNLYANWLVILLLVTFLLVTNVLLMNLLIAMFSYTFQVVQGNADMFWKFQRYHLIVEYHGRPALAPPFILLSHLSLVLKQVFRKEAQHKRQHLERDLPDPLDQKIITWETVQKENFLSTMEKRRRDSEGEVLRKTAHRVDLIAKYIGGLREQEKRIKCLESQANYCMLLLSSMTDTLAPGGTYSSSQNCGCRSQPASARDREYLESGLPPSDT
Method in brief: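 SyncroPatch 384 whole-cell recording at rt on CHO-K1 cells stably expressing human or mouse TRPM5. Intracellular solution had 2 mM Na-ATP and 5 μM free Ca2+. Cumulative doses 0.03–31.6 μM in 0.5% DMSO, 150 s each after 180 s vehicle. Current measured at the end of the +80 mV step, normalized to vehicle; pEC50 is the mean of ≥2 independent experiments.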

[5] = biological target: Transient receptor potential cation channel subfamily V member 1 (Homo sapiens, UniProt Q8NER1); assay: Agonist activity at human TRPV1 expressed in CHO cells assessed as increase in capsaicin-induced intracellular calcium level measured after 1 hr by FLIPR assay; type: cell-based
Method in brief: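 CHO cells stably expressing hTRPV1, plated at 10,000/well 24 h before the assay. Loaded with calcium-6 dye plus 2.5 mM probenecid for 1 h at 37 °C and 1 h at rt. FLIPR dual-addition protocol; agonist potency derived as pEC50.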

[6] = Apparent permeability across apical to basolateral membrane in human Caco-2 cells incubated for 30 mins by LC-MS/MS analysis; type: ADME, cell-based
[7] = biological target: Transient receptor potential cation channel subfamily M member 4 (Homo sapiens, UniProt Q8TD43); assay: Agonist activity at human TRPM4 expressed in CHO cells assessed as change in membrane potential by FLIPR assay
[8] = biological target: Transient receptor potential cation channel subfamily V member 4 (Homo sapiens, UniProt Q9HBA0); assay: Agonist activity at human TRPV4 expressed in HEK cells assessed as increase in GSK1016790A-induced intracellular calcium level measured after 1 hr by FLIPR assay; type: cell-based
[9] = biological target: Transient receptor potential cation channel subfamily A member 1 (Homo sapiens, UniProt O75762); assay: Agonist activity at human TRPA1 expressed in HEK cells assessed as increase in menthol-induced intracellular calcium level incubated for 2 hrs by FLIPR assay; type: cell-based
Method in brief: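 HEK cells stably expressing hTRPA1, plated at 20,000/well 24 h ahead, loaded with calcium-6 dye plus 2.5 mM probenecid for 2 h at 37 °C. First FLIPR addition: 11-point 1:3 concentration series, read for 5 min, scaled to (−)menthol 1 mM final (100% control); pEC50 fitted. Final DMSO 0.5%; run at 37 °C.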

Chain of Transient receptor potential cation channel subfamily V member 1 (Q8NER1 whole entry): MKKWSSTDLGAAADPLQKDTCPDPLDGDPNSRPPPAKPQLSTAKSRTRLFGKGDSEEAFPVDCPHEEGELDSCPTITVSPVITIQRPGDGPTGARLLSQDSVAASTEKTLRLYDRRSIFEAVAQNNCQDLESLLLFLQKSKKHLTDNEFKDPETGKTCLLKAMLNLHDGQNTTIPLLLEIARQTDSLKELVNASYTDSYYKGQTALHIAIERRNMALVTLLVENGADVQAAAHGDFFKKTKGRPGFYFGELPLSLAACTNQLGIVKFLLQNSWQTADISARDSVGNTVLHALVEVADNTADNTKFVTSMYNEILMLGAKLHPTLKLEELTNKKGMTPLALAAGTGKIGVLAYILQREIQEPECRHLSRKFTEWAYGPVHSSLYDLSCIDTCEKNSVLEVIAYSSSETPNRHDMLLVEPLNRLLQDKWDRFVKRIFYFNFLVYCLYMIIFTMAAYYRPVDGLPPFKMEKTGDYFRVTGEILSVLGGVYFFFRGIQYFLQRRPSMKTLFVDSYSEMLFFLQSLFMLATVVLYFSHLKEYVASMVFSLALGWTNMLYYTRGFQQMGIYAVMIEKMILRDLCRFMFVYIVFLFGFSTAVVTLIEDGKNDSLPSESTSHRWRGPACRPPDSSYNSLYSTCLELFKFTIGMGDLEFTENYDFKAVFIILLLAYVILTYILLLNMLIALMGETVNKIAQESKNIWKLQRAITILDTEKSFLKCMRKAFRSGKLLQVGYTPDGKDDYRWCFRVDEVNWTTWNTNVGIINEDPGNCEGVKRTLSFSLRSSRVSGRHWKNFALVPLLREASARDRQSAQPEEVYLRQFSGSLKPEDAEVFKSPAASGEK
Chain of Transient receptor potential cation channel subfamily M member 4 (Q8TD43 whole entry): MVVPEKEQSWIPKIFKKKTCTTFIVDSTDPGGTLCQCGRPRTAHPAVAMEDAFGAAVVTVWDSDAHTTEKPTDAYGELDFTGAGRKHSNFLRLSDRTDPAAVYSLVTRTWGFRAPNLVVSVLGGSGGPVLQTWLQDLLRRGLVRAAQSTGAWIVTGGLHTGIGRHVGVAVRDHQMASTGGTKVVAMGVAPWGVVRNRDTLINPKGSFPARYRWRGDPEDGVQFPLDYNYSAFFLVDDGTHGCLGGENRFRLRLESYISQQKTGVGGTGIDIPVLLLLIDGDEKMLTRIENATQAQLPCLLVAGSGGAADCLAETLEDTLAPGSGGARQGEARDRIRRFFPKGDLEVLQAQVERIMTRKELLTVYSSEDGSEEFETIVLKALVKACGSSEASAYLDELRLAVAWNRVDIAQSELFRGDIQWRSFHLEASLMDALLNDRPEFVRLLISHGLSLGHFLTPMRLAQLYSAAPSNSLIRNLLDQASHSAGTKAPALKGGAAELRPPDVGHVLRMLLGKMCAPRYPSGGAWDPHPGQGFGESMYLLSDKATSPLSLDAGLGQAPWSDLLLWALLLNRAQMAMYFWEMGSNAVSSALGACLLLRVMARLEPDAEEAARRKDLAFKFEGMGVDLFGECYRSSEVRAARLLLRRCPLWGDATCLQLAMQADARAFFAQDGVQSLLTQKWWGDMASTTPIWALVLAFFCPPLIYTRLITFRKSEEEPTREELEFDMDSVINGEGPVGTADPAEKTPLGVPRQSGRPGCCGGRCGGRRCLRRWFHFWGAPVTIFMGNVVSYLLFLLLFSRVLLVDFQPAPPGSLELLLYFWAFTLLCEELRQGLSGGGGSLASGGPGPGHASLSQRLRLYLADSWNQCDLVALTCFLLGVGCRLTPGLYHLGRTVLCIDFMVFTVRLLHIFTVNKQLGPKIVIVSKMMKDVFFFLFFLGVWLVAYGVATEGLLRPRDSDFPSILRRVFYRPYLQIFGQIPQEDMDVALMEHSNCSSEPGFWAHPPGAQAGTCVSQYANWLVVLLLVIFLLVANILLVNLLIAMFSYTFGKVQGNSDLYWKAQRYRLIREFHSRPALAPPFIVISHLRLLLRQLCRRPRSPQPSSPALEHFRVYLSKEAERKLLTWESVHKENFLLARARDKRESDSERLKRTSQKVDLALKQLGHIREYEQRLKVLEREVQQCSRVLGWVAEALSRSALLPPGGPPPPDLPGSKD
Chain of Transient receptor potential cation channel subfamily V member 4 (Q9HBA0 whole entry): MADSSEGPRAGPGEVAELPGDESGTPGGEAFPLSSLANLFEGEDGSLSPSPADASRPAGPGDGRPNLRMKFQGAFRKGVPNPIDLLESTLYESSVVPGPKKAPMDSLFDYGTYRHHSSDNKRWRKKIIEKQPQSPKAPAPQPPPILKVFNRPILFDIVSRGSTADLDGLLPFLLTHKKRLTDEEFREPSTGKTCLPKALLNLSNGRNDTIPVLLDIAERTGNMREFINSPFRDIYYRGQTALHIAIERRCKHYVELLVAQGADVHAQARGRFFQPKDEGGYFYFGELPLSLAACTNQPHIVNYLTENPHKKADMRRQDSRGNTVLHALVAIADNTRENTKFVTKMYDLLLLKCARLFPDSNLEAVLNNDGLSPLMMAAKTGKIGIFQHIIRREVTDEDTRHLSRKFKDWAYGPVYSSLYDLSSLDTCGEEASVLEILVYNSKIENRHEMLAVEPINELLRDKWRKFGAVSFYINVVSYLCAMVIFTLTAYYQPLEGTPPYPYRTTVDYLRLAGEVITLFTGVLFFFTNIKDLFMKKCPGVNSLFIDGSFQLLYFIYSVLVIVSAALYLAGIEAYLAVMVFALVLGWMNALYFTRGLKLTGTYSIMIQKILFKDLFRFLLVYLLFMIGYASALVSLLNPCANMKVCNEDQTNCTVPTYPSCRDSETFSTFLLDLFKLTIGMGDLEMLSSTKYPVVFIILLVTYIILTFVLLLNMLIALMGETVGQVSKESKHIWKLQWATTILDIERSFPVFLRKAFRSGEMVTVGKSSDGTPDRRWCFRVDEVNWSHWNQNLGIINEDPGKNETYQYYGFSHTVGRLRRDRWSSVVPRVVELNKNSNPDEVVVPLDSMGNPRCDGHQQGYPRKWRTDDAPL
Chain of Transient receptor potential cation channel subfamily A member 1 (O75762 whole entry): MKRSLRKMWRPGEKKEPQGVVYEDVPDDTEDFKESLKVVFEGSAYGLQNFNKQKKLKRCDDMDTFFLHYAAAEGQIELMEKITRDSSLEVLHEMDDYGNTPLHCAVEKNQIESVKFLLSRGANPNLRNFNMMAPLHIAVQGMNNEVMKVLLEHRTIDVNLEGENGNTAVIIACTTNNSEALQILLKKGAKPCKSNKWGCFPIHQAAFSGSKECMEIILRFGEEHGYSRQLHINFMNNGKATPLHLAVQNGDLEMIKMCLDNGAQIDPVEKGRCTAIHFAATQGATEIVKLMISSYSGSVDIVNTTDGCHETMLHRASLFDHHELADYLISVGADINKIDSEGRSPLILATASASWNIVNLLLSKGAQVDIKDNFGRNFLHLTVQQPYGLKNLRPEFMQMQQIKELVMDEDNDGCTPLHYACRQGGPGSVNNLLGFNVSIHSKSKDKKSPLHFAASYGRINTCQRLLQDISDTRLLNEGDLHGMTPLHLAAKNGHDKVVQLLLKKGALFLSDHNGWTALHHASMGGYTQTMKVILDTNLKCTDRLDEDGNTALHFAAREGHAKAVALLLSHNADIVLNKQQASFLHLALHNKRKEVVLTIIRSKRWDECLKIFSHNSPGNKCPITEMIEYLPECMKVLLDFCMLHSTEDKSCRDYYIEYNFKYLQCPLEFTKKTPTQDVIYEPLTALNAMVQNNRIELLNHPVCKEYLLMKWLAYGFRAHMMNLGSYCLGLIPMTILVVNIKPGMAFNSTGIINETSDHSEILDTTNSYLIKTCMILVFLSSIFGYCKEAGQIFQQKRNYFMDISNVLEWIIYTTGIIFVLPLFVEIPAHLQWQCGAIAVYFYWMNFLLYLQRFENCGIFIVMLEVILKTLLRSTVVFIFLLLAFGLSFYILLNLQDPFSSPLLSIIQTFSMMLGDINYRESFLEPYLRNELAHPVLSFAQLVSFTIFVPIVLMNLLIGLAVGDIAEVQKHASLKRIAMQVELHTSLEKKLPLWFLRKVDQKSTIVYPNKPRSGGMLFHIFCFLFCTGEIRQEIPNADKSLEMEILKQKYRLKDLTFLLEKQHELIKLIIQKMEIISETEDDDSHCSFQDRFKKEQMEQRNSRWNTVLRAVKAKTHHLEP

| solubility at 2 h [1] [µM] | microsomal CLint [2] [µL/min/mg] | microsomal CLint [3] [µL/min/mg] | EC50 [4] [µM] | EC50 [5] [µM] | Papp A→B at 0.5 h [6] [×10⁻⁶ cm/s] | EC50 [8] [µM] | EC50 [9] [µM] | SMILES | EC50 [7] [µM] |
| --- | --- | --- | --- | --- | --- | --- | --- | --- | --- |
| 50 (≈ 14.1 µg/mL) | 193 | 462 | 0.0851 | > 15.8 | 12.6 | > 15.8 | 3.16 | Clc1cnc(CNc2ccc3sncc3c2)s1 | > 63.1 |
| 511 (≈ 144 µg/mL) | 146 | 164 | 0.0437 | > 15.8 | 10.7 | > 15.8 | 6.31 | Clc1cnc(CNc2ccc3cnsc3c2)s1 | > 63.1 |
| 30 (≈ 9.49 µg/mL) | 172 | 520 | 0.0158 | > 15.8 | 4.1 | > 15.8 | 3.16 | Clc1cnc(CNc2cc3sncc3cc2Cl)s1 | 3.16 |
